Laboratory results reported in ChEMBL document CHEMBL1147498, “6-aryl-2,4-dioxo-5-hexenoic acids, novel integrase inhibitors active against HIV-1 multiplication in cell-based assays” (Bioorg Med Chem Lett, 2004).
“And” between values parts separate entries of the source, which are not always exact repeats. Equal entries are not always repeated.

Experiments:
[1] = target: Human immunodeficiency virus type 1 integrase (Human immunodeficiency virus 1, UniProt Q7ZJM1); assay: Inhibitory activity against HIV-1 integrase.
MT4 = assay: Effective concentration required to reduce the exponential growth of MT-4/KB cells; assay type: functional, cell-based; settings: Homo sapiens
How it was run: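 Cell-based HIV-1 multiplication assay in MT-4 cells, run in parallel with cytotoxicity on mock-infected cells. Value is the concentration giving 50% reduction of exponential growth of MT-4/KB cells. Mean of three independent determinations.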

[2] = (§1) Cytotoxic concentration required to reduce the viability of mock-infected cells was determined by using MTT assay
How it was run: (§2)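 Viability of mock-infected cells read by MTT, run in parallel with the antiviral assay. Value is the dose giving a 50% loss of viability. Mean of three independent determinations.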

[3] = Selectivity index was determined; assay type: functional
[4] = as §1; assay type: functional; how it was run: as §2

Human immunodeficiency virus type 1 integrase, sequence (Q7ZJM1 whole entry): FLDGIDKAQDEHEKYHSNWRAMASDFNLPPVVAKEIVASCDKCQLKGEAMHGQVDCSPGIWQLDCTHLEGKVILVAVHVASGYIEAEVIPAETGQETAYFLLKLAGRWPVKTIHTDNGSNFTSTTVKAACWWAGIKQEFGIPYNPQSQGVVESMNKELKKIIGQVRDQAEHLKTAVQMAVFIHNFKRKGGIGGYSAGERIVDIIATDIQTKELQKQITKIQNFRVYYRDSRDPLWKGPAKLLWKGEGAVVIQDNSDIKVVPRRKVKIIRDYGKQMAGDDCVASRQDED

| SMILES | IC50 [1] | EC50 (MT4) | CC50 [2] | Selectivity index [3] | CC50 [4] |
| --- | --- | --- | --- | --- | --- |
| O=C(/C=C/c1cccn1Cc1ccc(F)cc1)CC(=O)C(=O)O | 61 µM and 72 µM | 11 µM | 80 µM | 7.3 | – |
| O=C(/C=C/c1cccn1Cc1ccccc1)CC(=O)C(=O)O | – | 1.5 µM | 61 µM | – | – |
| CCOC(=O)C(=O)CC(=O)/C=C/c1cccn1Cc1ccc(Cl)cc1 | – | > 52 µM | 52 µM | – | – |
| CCOC(=O)C(=O)CC(=O)/C=C/c1cccn1Cc1ccc(OC)cc1 | – | > 27 µM | 27 µM | – | – |
| O=C(/C=C/c1cccn1Cc1ccc([N+](=O)[O-])cc1)CC(=O)C(=O)O | 76 µM and 92 µM | > 33 µM | – | – | 33 µM |
| CCOC(=O)C(=O)CC(=O)/C=C/c1cccn1Cc1ccc(F)cc1 | – | 12 µM | 55 µM | – | – |
| O=C(O)C(=O)CC(=O)c1cccn1Cc1ccc(F)cc1 | – | 1.5 µM | – | – | – |
| CCOC(=O)C(=O)CC(=O)/C=C/c1cccn1Cc1ccc(C)cc1 | – | > 7 µM | 7 µM | – | – |
| CCOC(=O)C(=O)CC(=O)/C=C/c1cccn1Cc1ccccc1 | – | – | 17 µM | – | – |
| O=C(/C=C/c1cccn1Cc1ccc(Cl)cc1)CC(=O)C(=O)O | 50 µM and 65 µM | > 95 µM | 95 µM | – | – |
| COc1ccc(Cn2cccc2/C=C/C(=O)CC(=O)C(=O)O)cc1 | – | > 78 µM | 78 µM | – | – |
| CCOC(=O)C(=O)CC(=O)/C=C/c1cccn1Cc1ccc([N+](=O)[O-])cc1 | 57 µM and 45 µM | > 31 µM | 31 µM | – | – |
| Cc1ccc(Cn2cccc2/C=C/C(=O)CC(=O)C(=O)O)cc1 | – | > 41 µM | 41 µM | – | – |
